# M1 ag parental – counter-screen for M1 agonists: effect in parental CHO-K1 cells; Fluo-8 calcium fluorescence; scaled to maximal ATP response, vehicle zero; activation, % at 3 µM; AID 602248, 2012; 360,000 compounds, 0.48% hits; in the data active means activation above about 15%;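 further: untransfected CHO-K1 host cells lacking M1 receptor as counterscreen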
# CHO-K1 Ca antag – M1 antagonist counterscreen hit in parental CHO-K1 cells | inhibition, % at 3 µM | ATP-induced calcium, Fluo-8 fluorescence | 360,000 compounds, 0.6% hits;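 active means inhibition above a per-plate cutoff, the plate's mean sample inhibition plus 3 SD, cut at about 24% in these data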;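 further: 0% = DMSO plus EC80 ATP and 100% = DMSO alone without ATP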
# M5 ag – human M5 muscarinic receptor agonists, primary screen, CHO-K1 cells, Fluo-8 calcium fluorescence. CHO-K1 hM5 cells; 0% DMSO wells, 100% maximal acetylcholine response. activation, % at 3 µM. AID 624037, 2012. Muscarinic acetylcholine receptor M5 (Homo sapiens), P08912. 360,000 compounds, 0.19% hits;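 active means activation above the run's mean over test compounds plus 3 SD, cut at about 23% in these data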;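 further: signal is peak over basal fluorescence ratio across the kinetic read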
# Target sequence (P08912 whole entry, looked up): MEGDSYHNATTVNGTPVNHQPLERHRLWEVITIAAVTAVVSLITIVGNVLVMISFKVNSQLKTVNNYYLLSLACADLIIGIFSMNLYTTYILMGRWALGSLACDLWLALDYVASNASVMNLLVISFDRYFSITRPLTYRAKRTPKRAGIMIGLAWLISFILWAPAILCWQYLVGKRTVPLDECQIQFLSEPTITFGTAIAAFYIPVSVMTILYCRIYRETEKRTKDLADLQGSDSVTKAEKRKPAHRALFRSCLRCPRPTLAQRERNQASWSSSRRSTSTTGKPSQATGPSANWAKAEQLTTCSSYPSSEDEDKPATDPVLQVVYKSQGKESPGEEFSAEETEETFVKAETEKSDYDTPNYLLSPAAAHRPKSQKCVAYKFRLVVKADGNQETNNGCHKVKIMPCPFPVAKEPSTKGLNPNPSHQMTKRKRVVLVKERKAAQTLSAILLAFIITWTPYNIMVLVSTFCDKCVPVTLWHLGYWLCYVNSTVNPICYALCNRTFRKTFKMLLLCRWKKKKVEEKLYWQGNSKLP
# CHO-K1 Ca PAM – nonselective calcium activators in parental CHO-K1 cells, primary screen, counter-screen for M1 PAM project, cell-based, Fluo-8 calcium fluorescence, full deck, 1536-well. ATP EC20; 0% at ATP EC20, 100% at ATP max. activation, % at 3 µM. 360,000 compounds, 0.02% hits. AID 602247, 2012;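 active means activation above the run cutoff, the mean activation of all test compounds plus 3 SD, cut at about 40% in these data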;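 further: peak over basal fluorescence ratio in a 140 s read after ATP addition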
# CHRM5 PAM – human M5 muscarinic receptor positive allosteric modulators, primary screen, CHO-K1 cells, Fluo-8 calcium fluorescence; Muscarinic acetylcholine receptor M5 (Homo sapiens), P08912; CHO-K1 hM5, ACh EC20 PAM; 0% = ACh EC20, 100% = ACh EC100; activation, % at 3 µM; 360,000 compounds, 0.3% hits; AID 624038, 2012;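 active means activation above the run cutoff, the mean activation of all test compounds plus 3 SD, cut at about 18% in these data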
#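 system = human M5 receptor in CHO-K1 cells | reagent = EC20 acetylcholine as agonist stimulus | compound dosing = single-point, 3 µM nominal | incubation = Fluo-8 loading 80 min at 37 °C plus 30 min room temperature | detection = Fluo-8 calcium dye fluorescence, kinetic read | benchmarks = low control EC20 acetylcholine (0%), high control EC100 acetylcholine (100%)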
# CHRM5 antagonist – human M5 muscarinic receptor antagonists, primary screen, CHO cells, Fluo-8 calcium fluorescence | Muscarinic acetylcholine receptor M5 (Homo sapiens), P08912 | CHO-hM5 cells, ACh EC80 | inhibition, % at 3 µM | 360,000 compounds, 0.59% hits | AID 624040, 2012;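 active means inhibition above a per-plate cutoff, the mean of that plate's test compounds plus 3 SD, cut at about 27% in these data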;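 further: 0% = acetylcholine EC80 with DMSO and 100% = DMSO without agonist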
# An asterisk follows results filed as active. Sampled rows, rich in hits. Any-hit rate of the full collection: about 1.7%.
SMILES,M1 ag parental,CHO-K1 Ca antag,M5 ag,CHO-K1 Ca PAM,CHRM5 PAM,CHRM5 antagonist
CCOc1ccc(OCC)c(-c2c(=O)n(OCc3ccc(C(C)(C)C)cc3)c3ccccc3[n+]2[O-])c1,0,-10,1,7,1,-5
O=C(C1=NN[C@@H]2C(=O)N(Cc3ccccc3)C(=O)[C@H]12)c1ccc([N+](=O)[O-])cc1,23*,-7,5,22,-9,12
Cc1ccccc1C(=O)Nc1ccc(-c2nc3ccc(C(=O)c4ccccc4)cc3[nH]2)cc1,2,34*,-4,-8,-23,24
C[C@H](NC(=O)c1ccc(Cl)cc1)C(=O)OCn1nnc2ccccc2c1=O,1,-9,-5,10,-2,0
Cc1cc(F)ccc1-c1cc(C(=O)NCc2ccccc2)[nH]n1,-1,-2,4,6,0,-4
CNC(=O)/C(C#N)=C/c1ccc(-c2ccccc2[N+](=O)[O-])o1,0,27*,-2,-18,-8,6
O=c1ccnc(Nc2ccc3c(c2)OCCO3)[nH]1,1,-22,0,29,7,-1
O=[N+]([O-])c1ccc(NC(=S)NCCc2ccc(F)cc2)cc1,12,38*,2,-7,-17,33*
CC1(c2ccc(Cl)cc2)NC(=O)N(CC(=O)Nc2cccnc2Cl)C1=O (stereo unspecified),17*,-8,11,14,0,5
Cc1ccc(NC(=O)CCC(=O)OCC(=O)c2ccc(Oc3ccc([N+](=O)[O-])cc3)cc2)cc1,1,1,2,-3,-9,-2
CCNC(=O)C1CCCN(C(=O)c2ccc3snnc3c2)CC1 (stereo unspecified),1,0,0,5,2,-3
Cc1cc(=O)oc2c(C)c(OC(C)C(=O)Nc3ccc(N4CCC(C)CC4)cc3)ccc12 (stereo unspecified),-1,-9,-2,16,21*,-14
S=C(NCCc1ccc(Cl)cc1)Nc1ccc(Cl)cc1Cl,6,20,-2,-7,-18,35*
CC(=O)N1CCCC(C)(C(=O)N(C)Cc2cccc3ccccc23)C1 (stereo unspecified),0,-13,0,-1,-3,4
Cn1c(-n2c(CCCN3C(=O)c4ccccc4C3=O)nc3ccccc3c2=O)nc2ccccc21,1,-16,0,19,7,-2
CC(=O)Oc1ccc2c(C)cc(=O)[nH]c2c1,-1,26*,3,-8,2,-8
CCCN1C(=O)C(=O)N(CC(=O)N2c3ccccc3NC(=O)CC2C)C1=O (stereo unspecified),3,2,-1,4,-6,6
COc1ccc(C(=O)Nc2cccc([N+](=O)[O-])c2)cc1Br,1,0,-2,13,0,6
CCc1ccc(C=C2SC(=S)N(CCCC(=O)Nc3ccc(C(=O)O)cc3)C2=O)cc1,0,-12,2,13,3,-2
O=C(Nc1ccc(OC(F)F)c(Cl)c1)Nc1ccc2c(c1)OCO2,8,27*,2,4,-22,21
Cc1ccccc1C(=O)NC1CCN(CC(=O)Nc2c(C)cccc2C)CC1,0,7,-7,17,32*,-6
Fc1ccc2[nH]c3c(N4CCc5ccccc5C4)ncnc3c2c1,14,28*,6,-16,-27,27*
Cc1ccc(S(=O)(=O)N(C)C[C@@H]2OCCCC[C@@H](C)Oc3ccc(NS(=O)(=O)c4c(C)noc4C)cc3C(=O)N([C@H](C)CO)C[C@@H]2C)cc1,1,-8,-1,6,7,-16
O=C(Nc1nnc([C@@H]2C[C@H](O)[C@@H](CO)O2)s1)c1cccc(Oc2ccccc2)c1,0,-3,-1,-3,0,8
COCCNC(=O)CSCc1c(F)cccc1Cl,1,-13,3,9,-8,5
SMILES,M1 ag parental,CHO-K1 Ca antag,M5 ag,CHO-K1 Ca PAM,CHRM5 PAM,CHRM5 antagonist
CC1=C(SCc2ccccc2)C(=O)c2ccccc2C1=O,0,-2,5,-13,2,18
COc1ccc(CNC(=O)[C@]2(C)CCC[C@@]3(C)C4CC[C@@]5(C)C[C@]4(CCC32)CC5=O)cc1 (stereo partly specified),1,-10,-4,4,-21,11
CN(C)S(=O)(=O)c1cccc(COC(=O)c2cccnc2Cl)c1,17*,19,10,-9,-10,14
CC(NC(=O)c1ccccc1)C(=O)OCn1nnc2ccccc2c1=O (stereo unspecified),0,1,-4,-5,20*,-8
O=C(Cc1cccs1)Nc1cccc(-c2nc3cc4ccccc4cc3[nH]2)c1,4,11,-2,0,-18,27*
CC(C)Nc1ccc(C(CC(N)=O)NC(=O)c2ccc(Br)cc2)cc1[N+](=O)[O-] (stereo unspecified),1,-10,1,6,20*,-6
Cc1noc(NS(=O)(=O)c2ccc(NC(=O)Nc3ccc(Cl)c(Cl)c3)cc2)c1C,1,7,7,14,-12,10
CCOC(=O)COc1ccc(S(=O)(=O)NCc2cccnc2)cc1,3,-28,3,16,-8,9
COc1cc(/C=N/NC(=O)c2nc3ccccn3c2C)cc(OC)c1O,0,-9,2,7,19*,-4
O=C(Nc1nc2ccccc2s1)C1CCN(S(=O)(=O)c2cc([N+](=O)[O-])ccc2Cl)CC1,9,40*,-4,-20,-30,39*
OC(COC(c1ccc(Cl)cc1)c1ccc(Cl)cc1)CN1CCc2ccccc2C1 (stereo unspecified),16*,-7,-4,29,0,3
CC(=O)Nc1ccc(S(=O)(=O)Oc2ccc(/C=N/NC(=O)c3ccc(Cl)cc3)cc2)cc1,2,0,-9,15,-19,12
COc1ccc(C(=O)N=c2sc3ccccc3n2C)cc1,0,-2,0,0,7,8
CN1CCN(CC(O)(c2ccc(Cl)cc2)c2ccc(Cl)cc2)CC1,5,-11,-8,26,-15,36*
O=C(CCl)N1c2ccccc2Oc2ccc3ccccc3c21,9,16,38*,6,-10,23
N#CC(C#N)=c1ccc2c(c1)N1C(c3ccccc3)=CC(c3ccccc3)C3CCCCC31N=2 (stereo unspecified),1,-5,6,-1,17,3
COc1ccc(NC(=O)Nc2ccc3c(c2)N(C)C(=O)CS3)cc1OC,4,-6,3,-6,-13,4
NCCCC(=O)N1c2ccccc2Sc2ccccc21,0,-13,-4,28,-24,67*
